Compounds with a hit are over-represented: about 1.1% of the library has one in this group of screens.
DAGLB inhibitor = diacylglycerol lipase beta (human) inhibition | hit rate 0.059% among 340,000 | HEK293T DAGLB membrane lysate, EnzChek fluorogenic substrate | AID 504411 | inhibition, % at 5.17 µM; in the data active = inhibition above about 34%
Vif inh = HIV Vif inhibition; HEK293T cells, Vif self-association by quenched fluorescence, imaging, 24 h; inhibition, % at 7.49 µM; hit rate 0.35% among 340,000; in the data active = inhibition above about 50%, passing the limit was not always enough
NR2E3 ag-1 = agonists of human nuclear receptor NR2E3 | GST-NR2E3/biotin-RetCOR TR-FRET, 1536-well | inhibition of corepressor binding, % at 4.78 µM | hit rate 0.12% among 320,000;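 active = percent inhibition above the cutoff of mean plus 3 SD of all tested compounds, set per screening campaign, cut at about 20% in these data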
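System: GST-tagged NR2E3 plus biotinylated RetCOR corepressor; Buffer or medium: pH 7.5 Tris-based buffer; Probe or stimulus: RetCOR corepressor, biotinylated, 7 nM; Doses: compound at 4.8 µM, single dose; Schedule: 5 h incubation at 4 °C; Technique: time-resolved FRET; Evaluation: percent inhibition of TR-FRET ratio; Replication: one well per compound, singlicate testing.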
MT1-MMP act inh = inhibitors of human MT1-MMP activation | P50281 | HT1080 RFP-PRO-GFP cells, GFP/RFP ratio fluorescence, overnight; percent of plate control window, DMSO zero | GFP/RFP ratio change, % at 20 µM | hit rate 0.061% among 360,000;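 active = GFP/RFP ratio change of at least 30% with cell ATP level not reduced by more than half and red fluorescence within 50% of control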
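Read-out: GFP/RFP fluorescence ratio; Test system: RFP-PRO-GFP reporter HT1080 cells; Compound dosing: single-point 20 µM compound, 1% DMSO; Times: overnight compound exposure at 37 °C.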
NR2E3 ag-2 = agonists of human NR2E3 nuclear receptor | Q9Y5X4 | CHO-S Gal4-NCOR/VP16-NR2E3 two-hybrid, luciferase | inhibition of corepressor binding, % at 3.98 µM | hit rate 0.35% among 360,000 | AID 602229;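 active = inhibition above the mean of all tested compounds plus 3 SD, cut at about 70% in these data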;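 also: higher means lower luciferase signal from less NR2E3 corepressor binding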
core dimer inh = blocks dimerization of HCV core protein; AID 1899; hit rate 0.33% among 300,000; inhibition, % at 5 µM; TR-FRET GST/Flag-core106 dimerization, 1536-well;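 active = inhibition above the mean of all tested compounds plus 3 SD, set per screening campaign, cut at about 45% in these data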
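Assay system: GST-tagged and Flag-tagged HCV core protein residues 1-106 / Times: compound-protein-antibody incubation 4 h at 22.5 °C / Signal: time-resolved FRET, ex 340 nm, em 617 and 671 nm / Evaluation: % inhibition based on acceptor/donor emission ratio / Benchmarks: wells lacking GST-core106 and wells with excess unlabelled core106 / Repeats: singlicate, one well per compound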
Each line names hits and unclear results; the compound was inactive in the other large screens.

Cc1cc(-c2csc(NC(=O)c3ccc(=O)[nH]c3)n2)c(C)n1Cc1ccccc1	core dimer inh 55.0
CCC1=Nc2cc(C(=O)NCc3ccco3)ccc2Sc2ccc(C)cc21	Vif inh 56.9
Cc1sc2ncnc(NCC3(N4CCOCC4)CCCCC3)c2c1C	none
C[C@H]1[C@H](C)CC[C@]2(C(=O)O)CC[C@]3(C)C(=CC[C@@H]4[C@@]5(C)C[C@@H](O)[C@H](O)C(C)(C)[C@@H]5CC[C@]43C)[C@H]12	NR2E3 ag-2 93.9 (no result: Vif inh)
COc1ccc(NCc2nnc(-c3ccccc3)o2)cc1	none
CCCCN(CCCC)S(=O)(=O)c1ccc(NS(=O)(=O)c2ccc(NC(C)=O)cc2)cc1	none
Cc1cc(C(F)(F)F)n2nc(-c3cnn(C)c3C(F)(F)F)cc2n1	Vif inh 67.6
O=c1[nH][nH]c(-c2ccccc2)c1C=Nc1ccc(C(F)(F)F)cc1	none
COCCNCC(=O)Nc1nc(C)cs1	Vif inh 59.2 (no result: NR2E3 ag-1, core dimer inh)
CCCCn1nnnc1C(c1cc2ccccc2o1)N1CCN(c2cc(C)nc3ccccc23)CC1 (stereo unspecified)	none (no result: DAGLB inhibitor, Vif inh, NR2E3 ag-1, core dimer inh)
CCOc1ccc(NC(=O)COC(=O)C2C3CC4OC(=O)C2C4C3)cc1 (stereo unspecified)	none
CCCCC(CC)CN=C(N)NC(N)=NCCCCCCN=C(N)NC(N)=NCC(CC)CCCC (stereo unspecified)	NR2E3 ag-2 90.2 (no result: MT1-MMP act inh)
O=C(Nc1nc2ccc(F)cc2s1)C1CCN(S(=O)(=O)c2cc([N+](=O)[O-])ccc2Cl)CC1	core dimer inh 46.5
Cc1nc(NC(=O)C(C)Oc2cccc(Cl)c2)sc1C(=O)N(C)C (stereo unspecified)	Vif inh 52
CC(=NNC(=S)N1CCN(c2ccccn2)CC1)c1ccccn1	none (no result: NR2E3 ag-1, core dimer inh)
CCOC(=O)c1c(NC(=O)c2cc3n(n2)C(C(F)(F)F)CC(c2cccs2)N3)sc(C)c1C (stereo unspecified)	none
COc1ccc(Cl)cc1C(=O)NC(=S)Nc1cc(-c2nc3ccccc3[nH]2)ccc1C	core dimer inh 47.3
O=C1CCC(C(=O)OCC(=O)Nc2ccc(SC(F)F)cc2)=NN1	none (no result: NR2E3 ag-1, core dimer inh)
Cc1ccc2nc(NC(=O)C3CCN(S(=O)(=O)c4cc([N+](=O)[O-])ccc4Cl)CC3)sc2c1	core dimer inh 65.7
CCCN(C(=O)c1cccc(S(=O)(=O)N2CCN(C)CC2)c1)c1c(N)n(Cc2ccccc2)c(=O)[nH]c1=O	none
CC(=O)NC(Cc1ccccc1F)C(=O)NC1CCN(C(=O)c2cnccn2)CC1 (stereo unspecified)	Vif inh 55
NS(=O)(=O)c1cccc(NC(=O)Cc2ccc(Cl)c(Cl)c2)c1	none
Cc1n[nH]c(=O)c2c(NC(=O)CSc3nc4ccccc4c(=O)n3CCCO)oc(C)c12	none
S=c1nc(Cc2ccc(Cl)cc2)[nH]c2ccccc12	core dimer inh 53.8 (no result: DAGLB inhibitor)
Cc1cccc(Nc2nn3c(=O)c4ccccc4nc3s2)c1	core dimer inh 68.8
CN1CCc2ccc(NC(=O)c3ccc(C(F)(F)F)cc3)cc2C1	none
O=C1Nc2ccccc2S/C1=C/Nc1cccc(Cl)c1	Vif inh 123
CCCn1c(=O)[nH]c(=O)c2c1nc(-c1cc([N+](=O)[O-])ccc1Cl)n2CCOC	Vif inh 65.5
CC(C)Oc1ccc(CN2CCC2(C)C(=O)Nc2ccc(Cl)c(Cl)c2)cc1 (stereo unspecified)	Vif inh 58.0 (no result: DAGLB inhibitor, NR2E3 ag-1, core dimer inh)
O=C(Nc1ccc(S(=O)(=O)Nc2nccs2)cc1)c1nn(-c2ccccc2)ccc1=O	core dimer inh 63.4
Cc1ccc(C(=O)OCC(=O)NCc2ccc(Cl)cc2)s1	none (no result: NR2E3 ag-1, core dimer inh)
CC(=O)c1ccc2c(c1)C1C=CCC1C(C(=O)O)N2 (stereo unspecified)	none (no result: DAGLB inhibitor, NR2E3 ag-1, core dimer inh)
CC(C)c1ccc(C(=O)N2CCCCC2c2cc(C(=O)NCc3cccnc3)no2)cc1 (stereo unspecified)	none (no result: DAGLB inhibitor, NR2E3 ag-1, core dimer inh)
Cc1cc2oc(C(=O)Nc3ccc(S(=O)(=O)Nc4nccs4)cc3)cc(=O)c2cc1Cl	core dimer inh 58.1
Cc1cc(NC(=O)CSc2nc3c([nH]c4ccccc43)c(=O)n2-c2cccc(C(F)(F)F)c2)no1	Vif inh 51.3 (no result: NR2E3 ag-1, core dimer inh)

Bioassay records deposited in PubChem BioAssay by several laboratories.
